# Reference: ChEMBL document CHEMBL1130262, “Peptidomimetic inhibitors of the human cytomegalovirus protease” (J Med Chem, 1997)
# What was measured:
# Chymotrypsinogen A = Chymotrypsinogen A (Bos taurus, UniProt P00766); assay: Activity against serine protease bovine pancreatic Alpha-Chymotrypsinogen (BPC)
# Summary of the method: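 Colorimetric assay with bovine pancreatic α-chymotrypsin ([…], as printed) and 100 μM Succ-AAPF-pNA. Inhibitor at 300–0.06 μM, preincubated with enzyme 1 h at 30 °C. Substrate then added and hydrolysis run to ~30% conversion, read as pNA absorbance.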
# Cathepsin B = Cathepsin B (Homo sapiens, UniProt P07858); assay: Activity against serine protease human liver Cathepsin B (cat-B )
# Summary of the method: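 Human liver cathepsin B, 5 nM, with the stock enzyme activated in 20 mM TCEP before use. Inhibitor at 300–0.06 μM, preincubated 1 h at 30 °C. Then 30 μM Z-FR-pNA added, hydrolysis to ~30% conversion, pNA absorbance read.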
# Neutrophil elastase = target: T1, Neutrophil elastase (Homo sapiens, UniProt P08246); assay: Binding affinity for human leukocyte elastase(HLE) serine protease
# T1 sequence (P08246 whole entry): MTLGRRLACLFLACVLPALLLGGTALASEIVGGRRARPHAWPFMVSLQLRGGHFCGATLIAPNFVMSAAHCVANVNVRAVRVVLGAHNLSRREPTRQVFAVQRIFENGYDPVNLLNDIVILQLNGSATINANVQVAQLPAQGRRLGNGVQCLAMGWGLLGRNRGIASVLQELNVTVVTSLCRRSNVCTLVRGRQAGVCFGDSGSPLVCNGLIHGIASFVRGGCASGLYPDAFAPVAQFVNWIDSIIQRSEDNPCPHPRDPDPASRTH
# Summary of the method: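 Human leukocyte elastase at 8 nM with 133 μM Succ-AAV-pNA. Inhibitor at 300–0.06 μM, preincubated with enzyme 1 h at 30 °C. Substrate hydrolysis run to ~30% conversion and read by absorbance.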
Structure (SMILES),IC50 (Chymotrypsinogen A),IC50 (Cathepsin B),IC50 (Neutrophil elastase)
CC(NC(=O)[C@H](CC(=O)N(C)C)NC(=O)[C@@H](NC(=O)CC(C)(C)C)C(C)(C)C)C(=O)c1nc2ccccc2s1 (stereo partly specified),> 300 µM,19 µM,> 300 µM
Cc1ccc2oc(C(=O)C(C)NC(=O)[C@H](CC(=O)N(C)C)NC(=O)[C@@H](NC(=O)CC(C)(C)C)C(C)(C)C)nc2c1 (stereo partly specified),> 300 µM,> 300 µM,> 300 µM
CC(NC(=O)[C@H](CC(=O)N(C)C)NC(=O)[C@@H](NC(=O)CC(C)(C)C)C(C)(C)C)C(=O)c1nc2ccccc2o1 (stereo partly specified),> 300 µM,> 300 µM,183 µM
CC(NC(=O)[C@H](CC(=O)N(C)C)NC(=O)[C@@H](NC(=O)CC(C)(C)C)C(C)(C)C)C(=O)c1nc2ncccc2o1 (stereo partly specified),> 300 µM,59 µM,> 300 µM
Cc1ccc2nc(C(=O)C(C)NC(=O)[C@H](CC(=O)N(C)C)NC(=O)[C@@H](NC(=O)CC(C)(C)C)C(C)(C)C)oc2c1 (stereo partly specified),> 300 µM,225 µM,> 300 µM

# The remaining lines, values ahead:
IC50 (Chymotrypsinogen A),IC50 (Cathepsin B),IC50 (Neutrophil elastase),Structure (SMILES)
> 300 µM,> 300 µM,> 300 µM,C[C@H](NC(=O)[C@H](CC(=O)N(C)C)NC(=O)[C@@H](NC(=O)CC(C)(C)C)C(C)(C)C)C(=O)C(F)(F)C(=O)NCc1ccccc1
> 300 µM,> 300 µM,> 300 µM,Cc1cccc2nc(C(=O)C(C)NC(=O)[C@H](CC(=O)N(C)C)NC(=O)[C@@H](NC(=O)CC(C)(C)C)C(C)(C)C)oc12 (stereo partly specified)
> 75 µM,> 300 µM,> 300 µM,CN(C)C(=O)C[C@H](NC(=O)[C@@H](NC(=O)CC(C)(C)C)C(C)(C)C)C(=O)N[C@H]1CN(OCc2ccccc2)C1=O
14 µM,> 300 µM,> 300 µM,CC(NC(=O)[C@H](CC(=O)N(C)C)NC(=O)[C@@H](NC(=O)CC(C)(C)C)C(C)(C)C)C(=O)C(F)(F)C(F)(F)F (stereo partly specified)
> 300 µM,> 300 µM,> 300 µM,C[C@H](NC(=O)[C@H](CC(=O)N(C)C)NC(=O)[C@@H](NC(=O)CC(C)(C)C)C(C)(C)C)C(=O)C(F)(F)F
> 300 µM,> 300 µM,> 300 µM,Cc1cccc2oc(C(=O)C(C)NC(=O)[C@H](CC(=O)N(C)C)NC(=O)[C@@H](NC(=O)CC(C)(C)C)C(C)(C)C)nc12 (stereo partly specified)
> 300 µM,> 300 µM,> 300 µM,CC(NC(=O)[C@H](CC(=O)N(C)C)NC(=O)[C@@H](NC(=O)CC(C)(C)C)C(C)(C)C)C(=O)C(=O)NCc1ccccc1 (stereo partly specified)
